Measurements taken from ChEMBL document CHEMBL3596186, “Synthesis and biological evaluation of diarylthiazole derivatives as antimitotic and antivascular agents with potent antitumor activity” (Bioorg Med Chem, 2015).
Active and inactive are the calls of the source. The calls are words filed in the database; no cut-off is given here.

Assays:
HepG2 = test: Antiproliferative activity against human HepG2 cells after 48 hrs by MTT assay; assay type: functional, cell-based; details: HepG2, 48 h
Outline: (§1)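 HCT116, HepG2, SMMC-7721, SK-OV-3 and A2780s grown in DMEM; A549 and MCF-7 in RPMI-1640; all with 10% FBS and penicillin/streptomycin at 37 °C, 5% CO2. Log-phase cells at 40,000-50,000 cells/mL treated with graded concentrations for 48 h. MTT 3 h, DMSO solubilization, A570. IC50 from percent growth versus untreated control; mean ± SEM of ≥3 independent dose-response experiments.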

HCT-116 [1] = test: Antiproliferative activity against human HCT116 cells after 48 hrs by MTT assay; assay type: functional, cell-based; details: HCT-116, 48 h; outline: as §1
SK-OV-3 = test: Antiproliferative activity against human SKOV3 cells after 48 hrs by MTT assay; assay type: functional, cell-based; details: SK-OV-3, 48 h; outline: as §1
[2] = Antiproliferative activity against human A2780S cells after 48 hrs by MTT assay; assay type: functional, cell-based; details: A2780, 48 h; outline: as §1
[3] = Antiproliferative activity against human […] cells after 48 hrs by MTT assay; assay type: functional, cell-based; outline: as §1
Tubulin (Homo sapiens) = Tubulin (Homo sapiens) (UniProt P68371+Q9H4B7+P0DPH7+P68366+Q13509+Q71U36+P04350+Q3ZCM7+P07437+P68363+Q9BQE3+Q6PEY2+Q13885+Q9BVA1+Q9BUF5); test: Binding affinity to tubulin in human HepG2 cells at 5 uM after 4 hrs by EBI competition assay; assay type: cell-based
Outline: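 HepG2 cells seeded at 500,000 cells/well, allowed to adhere, then treated with compound for 4 h. EBI added at 100 µM for 1.5 h. Cell extracts (about 20 µg protein) run on 10% SDS-PAGE, blotted to PVDF, probed with anti-β-tubulin, detected by ECL with GAPDH as loading control. Read-out is loss of the faster-migrating β-tubulin–EBI adduct band.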

[4] = Inhibition of pig microtubule polymerization after 30 mins by turbidimetric assay; set-up: species or system Sus scrofa
Outline: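 Porcine-brain MAP-rich tubulin at 3 mg/mL preincubated 30 min at 4 °C in 0.1 M PIPES pH 6.9, 2 mM MgCl2, 0.5 mM EGTA. Compounds added 2 min before the run, then 1 mM GTP. Turbidity followed kinetically at 340 nm at 37 °C; assembly IC50 derived by Hamel's method.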

MCF7 [5] = test: Antiproliferative activity against human MCF7 cells after 48 hrs by MTT assay; assay type: functional, cell-based; details: MCF7, 48 h; outline: as §1
NCI-H1975 [6] = test: Resistance ratio, ratio of IC50 for human gefitinib-resistant NCI-H1975 cells to IC50 for human HCC827 cells; assay type: functional
[7] = Antiproliferative activity against human doxorubicin-resistant MCF7 cells after 48 hrs by MTT assay; assay type: functional, cell-based; details: MCF7, 48 h
Outline: (§2)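 MCF-7/ADR (doxorubicin-resistant) and A549/T (taxol-resistant) cells in RPMI-1640 with 10% FBS and penicillin/streptomycin. Log-phase cells at 40,000-50,000 cells/mL exposed to graded concentrations for 48 h. MTT 3 h, DMSO solubilization, absorbance 570 nm. IC50 from percent growth versus untreated control; mean ± SEM of ≥3 independent experiments.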

MCF7 [8] = test: Resistance ratio, ratio of IC50 for human doxorubicin-resistant MCF7 cells to IC50 for human MCF7 cells; assay type: functional
Outline: (§3)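 MTT assay: log-phase cells at 40,000-50,000 cells/mL in RPMI-1640 with 10% FBS, exposed to graded concentrations for 48 h, then MTT 3 h, DMSO solubilization, absorbance at 570 nm. IC50 from growth versus untreated control, at least three independent experiments. Ratio = resistant-line IC50 / parental-line IC50.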

A549 [9] = test: Resistance ratio, ratio of IC50 for human taxol-resistant A549 cells to IC50 for human A549 cells; assay type: functional; outline: as §3
A549 [10] = test: Antiproliferative activity against human A549 cells after 48 hrs by MTT assay; assay type: functional, cell-based; details: A549, 48 h; outline: as §1
A549 [11] = test: Antiproliferative activity against human taxol-resistant A549 cells after 48 hrs by MTT assay; assay type: functional, cell-based; details: A549, 48 h; outline: as §2
NCI-H1975 [12] = test: Antiproliferative activity against human gefitinib-resistant NCI-H1975 cells after 48 hrs by MTT assay; assay type: functional, cell-based; details: NCI-H1975, 48 h
[13] = Antiproliferative activity against human HCC827 cells after 48 hrs by MTT assay; assay type: functional, cell-based; details: HCC827, 48 h
Mus musculus [14] = test: Toxicity in Balb/c athymic nude mouse xenografted with human HCT116 cells assessed as loss in body weight at 10 mg/kg, ip administered daily; assay type: organism-based, HCT-116; details: in vivo
Outline: (§4)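 Female Balb/C athymic nude mice, 5-6 weeks old, bearing s.c. right-flank xenografts (cells in HBSS). Once tumors averaged 100 mm3, animals were randomized into groups of 6 and dosed i.p. once daily. Body weight was recorded every two days during treatment.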

HCT-116 [15] = test: Antitumor activity against human HCT116 cells xenografted in Balb/c athymic nude mouse assessed as tumor growth inhibition at 10 mg/kg, ip administered daily after 42 days; assay type: functional; details: HCT-116, ip, 1008 h, read-out: TGI
Outline: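 Female Balb/C athymic nude mice, 5-6 weeks old, given s.c. tumor cells in HBSS into the right flank. Once tumors averaged 100 mm3, animals were randomized into groups of 6 and given daily i.p. injections. Tumor volume (π/6 × length × width²) was measured every two days. Inhibition = (1 − treated/control tumor weight) × 100%, taken at day 42.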

Mus musculus [16] = test: Toxicity in Balb/c athymic nude mouse xenografted with human SKOV3 cells assessed as loss in body weight at 10 mg/kg, ip administered daily; assay type: organism-based, SK-OV-3; details: in vivo; outline: as §4

SMILES | IC50 (HepG2) | IC50 (HCT-116 [1]) | IC50 (SK-OV-3) | IC50 [2] | IC50 [3] | other results
CCOc1ccc(-c2nc(NC(C)=O)sc2-c2cc(OC)c(OC)c(OC)c2)cc1 | 60.9 nM | 10.2 nM | 167 nM | 10.2 nM | 13 nM | –
CCCN(CCC)c1nc(-c2ccc(OCC)cc2)c(-c2cc(OC)c(OC)c(OC)c2)s1 | > 5000 nM | > 5000 nM | > 5000 nM | > 5000 nM | > 5000 nM | –
CCCC(=O)Nc1nc(-c2ccc(OCC)cc2)c(-c2cc(OC)c(OC)c(OC)c2)s1 | 76.8 nM | 18 nM | 105 nM | 18 nM | 11 nM | Activity (Tubulin (Homo sapiens)): inactive; IC50 [4]: 9.04 µM
CCOc1ccc(-c2nc(N(CC)CC)sc2-c2cc(OC)c(OC)c(OC)c2)cc1 | > 5000 nM | > 5000 nM | > 5000 nM | > 5000 nM | > 5000 nM | –
CCOc1ccc(-c2nc(N(Cc3ccccc3)Cc3ccccc3)sc2-c2cc(OC)c(OC)c(OC)c2)cc1 | > 5000 nM | > 5000 nM | > 5000 nM | > 5000 nM | > 5000 nM | –
CCOc1ccc(-c2nc(NC(=O)C(C)C)sc2-c2cc(OC)c(OC)c(OC)c2)cc1 | 177 nM | 22.5 nM | 85.2 nM | 22.5 nM | 65.2 nM | –
CCOc1ccc(-c2nc(C(OCC)OCC)sc2-c2cc(OC)c(OC)c(OC)c2)cc1 | > 5000 nM | > 5000 nM | > 5000 nM | > 5000 nM | > 5000 nM | –
CCOc1ccc(-c2nc(NS(=O)(=O)c3ccc(Br)cc3C(F)(F)F)sc2-c2cc(OC)c(OC)c(OC)c2)cc1 | > 5000 nM | > 5000 nM | > 5000 nM | > 5000 nM | > 5000 nM | –
CCOc1ccc(-c2nc(NS(=O)(=O)c3ccc([N+](=O)[O-])cc3OC)sc2-c2cc(OC)c(OC)c(OC)c2)cc1 | > 5000 nM | > 5000 nM | > 5000 nM | > 5000 nM | > 5000 nM | –
CCOc1ccc(-c2nc(C(C)(C)C)sc2-c2cc(OC)c(OC)c(OC)c2)cc1 | > 5000 nM | > 5000 nM | > 5000 nM | > 5000 nM | > 5000 nM | –
C=CCN(CC=C)c1nc(-c2ccc(OCC)cc2)c(-c2cc(OC)c(OC)c(OC)c2)s1 | > 5000 nM | > 5000 nM | > 5000 nM | > 5000 nM | > 5000 nM | –
CCOC(=O)c1nc(-c2ccc(OCC)cc2)c(-c2cc(OC)c(OC)c(OC)c2)s1 | > 5000 nM | > 5000 nM | > 5000 nM | > 5000 nM | > 5000 nM | –
COc1ccc(-c2nc(N)sc2-c2cc(OC)c(OC)c(OC)c2)cc1 | 50.6 nM | 93.7 nM | 110 nM | 14 nM | 9 nM | –
CCOc1ccc(-c2ncsc2-c2cc(OC)c(OC)c(OC)c2)cc1 | 65 nM | 62 nM | 10 nM | 86 nM | 128 nM | IC50 (MCF7 [5]): 1160 nM; Activity (Tubulin (Homo sapiens)): inactive; Ratio IC50 (NCI-H1975 [6]): 2.38; IC50 [4]: 3.55 µM; IC50 [7]: 1560 nM; Ratio IC50 (MCF7 [8]): 1.3; Ratio IC50 (A549 [9]): 0.45; IC50 (A549 [10]): 696 nM; IC50 (A549 [11]): 425 nM; IC50 (NCI-H1975 [12]): 1120 nM; IC50 [13]: 469 nM
CCOc1ccc(-c2nc(N(C)C)sc2-c2cc(OC)c(OC)c(OC)c2)cc1 | > 5000 nM | > 5000 nM | > 5000 nM | > 5000 nM | > 5000 nM | –
COc1cc2c(c(OC)c1OC)-c1ccc(OC)c(=O)cc1[C@@H](NC(C)=O)CC2 [COLCHICINE] | – | – | – | – | – | IC50 [4]: 5.02 µM
CCOc1ccc(-c2nc(C)sc2-c2cc(OC)c(OC)c(OC)c2)cc1 | 368 nM | 64 nM | 68 nM | 106 nM | 126 nM | IC50 [4]: > 10 µM
CCNC(=O)Nc1nc(-c2ccc(OCC)cc2)c(-c2cc(OC)c(OC)c(OC)c2)s1 | 30.7 nM | 22.1 nM | 29.2 nM | 1.3 nM | 10.6 nM | IC50 (MCF7 [5]): 417 nM; Activity (Tubulin (Homo sapiens)): inactive; Ratio IC50 (NCI-H1975 [6]): 0.35; IC50 [4]: 3.9 µM; IC50 [7]: 727 nM; Ratio IC50 (MCF7 [8]): 1.7; Ratio IC50 (A549 [9]): 0.64; IC50 (A549 [10]): 103 nM; IC50 (A549 [11]): 140 nM; IC50 (NCI-H1975 [12]): 220 nM; IC50 [13]: 623 nM
COc1ccc(/C=C\c2cc(OC)c(OC)c(OC)c2)cc1O [COMBRETASTATIN A4] | – | – | – | – | – | IC50 [4]: 5.91 µM
CCOc1ccc(-c2nc(NS(=O)(=O)c3ccc(C)c(C)c3)sc2-c2cc(OC)c(OC)c(OC)c2)cc1 | > 5000 nM | > 5000 nM | > 5000 nM | > 5000 nM | > 5000 nM | –
CCOc1ccc(-c2nc(NS(=O)(=O)c3ccsc3Cl)sc2-c2cc(OC)c(OC)c(OC)c2)cc1 | > 5000 nM | > 5000 nM | > 5000 nM | > 5000 nM | > 5000 nM | –
CCOc1ccc(-c2nc(C=O)sc2-c2cc(OC)c(OC)c(OC)c2)cc1 | 50 nM | 48 nM | 9 nM | 104 nM | 106 nM | IC50 [4]: > 10 µM
CCOc1ccc(-c2nc(NS(=O)(=O)c3ccc(OC)c(F)c3)sc2-c2cc(OC)c(OC)c(OC)c2)cc1 | > 5000 nM | > 5000 nM | > 5000 nM | > 5000 nM | > 5000 nM | –
CCOc1ccc(-c2nc(NC(=O)CC)sc2-c2cc(OC)c(OC)c(OC)c2)cc1 | 40.6 nM | 50.5 nM | 60.4 nM | 5.1 nM | 10.8 nM | IC50 [4]: > 10 µM
CCOc1ccc(-c2sc(N)nc2-c2cc(OC)c(OC)c(OC)c2)cc1 | 8.3 nM | 9.2 nM | 8.4 nM | 8.6 nM | 10 nM | –
COc1cccc2c1C(=O)c1c(O)c3c(c(O)c1C2=O)C[C@@](O)(C(=O)CO)C[C@@H]3O[C@H]1C[C@H](N)[C@H](O)[C@H](C)O1 [DOXORUBICIN] | – | – | – | – | – | IC50 [7]: 5300 nM
O=c1[nH]cc(F)c(=O)[nH]1 [FLUOROURACIL] | – | – | – | – | – | Activity (Mus musculus [14]): Toxic; inhibition in vivo at 10 mg/kg (HCT-116 [15]): 37.3%; Activity (Mus musculus [16]): Toxic
